Results on 32 compounds are retold here after ChEMBL document CHEMBL2057126, “Discovery of new inhibitors of Cdc25B dual specificity phosphatases by structure-based virtual screening” (J Med Chem, 2012).

Molecules are shown by their SMILES. Calls of active or inactive are those of the source. No cut-off for these calls is given here.

The target of test [1] is T1, M-phase inducer phosphatase 2 (Homo sapiens, UniProt P30305).
T1 sequence (P30305 whole entry): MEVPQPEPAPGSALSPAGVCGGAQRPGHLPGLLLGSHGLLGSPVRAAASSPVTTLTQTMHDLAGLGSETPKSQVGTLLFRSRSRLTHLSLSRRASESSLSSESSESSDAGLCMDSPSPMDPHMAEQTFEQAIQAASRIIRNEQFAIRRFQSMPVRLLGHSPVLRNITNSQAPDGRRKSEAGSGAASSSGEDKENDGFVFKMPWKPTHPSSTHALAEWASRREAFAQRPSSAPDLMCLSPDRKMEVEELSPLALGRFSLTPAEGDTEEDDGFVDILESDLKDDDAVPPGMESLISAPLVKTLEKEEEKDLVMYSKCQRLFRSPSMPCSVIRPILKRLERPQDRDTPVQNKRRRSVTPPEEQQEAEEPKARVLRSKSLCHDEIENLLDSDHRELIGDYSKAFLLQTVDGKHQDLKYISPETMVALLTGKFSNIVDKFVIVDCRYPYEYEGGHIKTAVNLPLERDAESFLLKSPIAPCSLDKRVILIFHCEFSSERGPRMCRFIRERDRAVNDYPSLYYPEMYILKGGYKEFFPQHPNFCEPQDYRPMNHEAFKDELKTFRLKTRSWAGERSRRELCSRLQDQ
Kind of test: Inhibition of recombinant phosphatase activity of Cdc25B catalytic domain expressed in Escherichia coli BL21(DE3) using OMFP as substrate by spectrofluorimetric analysis.

Test [2] deals with T2, M-phase inducer phosphatase 2 (Homo sapiens) (UniProt P30305).
T2 sequence (whole entry): T1 sequence (P30305 whole entry)
Kind of test: Reversible inhibition of recombinant phosphatase activity of Cdc25B catalytic domain expressed in Escherichia coli BL21(DE3) assessed as residual activity of enzyme measured after 10 fold dilution at 50 uM preincubated for 20 mins. An outline of the steps: (§1)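 Dilution test: Cdc25B pretreated with inhibitor for up to 20 min, mixture diluted 10-fold, and residual phosphatase activity measured to judge reversible versus irreversible inhibition.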

Test [3] concerns the target T2, M-phase inducer phosphatase 2 (Homo sapiens). Kind of test: Inhibition of recombinant phosphatase activity of Cdc25B catalytic domain expressed in Escherichia coli BL21(DE3) using OMFP as substrate at 50 uM by spectrofluorimetric analysis. A digest of the protocol: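 Single-point screen: percent inhibition of Cdc25B phosphatase activity (OMFP hydrolysis) measured with inhibitor at 50 μM.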

Test [4] shares this target. Kind of test: Inhibition of recombinant phosphatase activity of Cdc25B catalytic domain expressed in Escherichia coli BL21(DE3) using OMFP as substrate at 100 uM after 15 mins by fluorimetric assay.
For test [5] the target is unchanged. Put plainly: Reversible inhibition of recombinant phosphatase activity of Cdc25B catalytic domain expressed in Escherichia coli BL21(DE3) assessed as residual activity of enzyme measured after 10 fold dilution at 100 uM preincubated for 20 mins.
In test [6] the target is T3, M-phase inducer phosphatase 1 (Homo sapiens) (UniProt P30304).
T3 sequence (whole entry): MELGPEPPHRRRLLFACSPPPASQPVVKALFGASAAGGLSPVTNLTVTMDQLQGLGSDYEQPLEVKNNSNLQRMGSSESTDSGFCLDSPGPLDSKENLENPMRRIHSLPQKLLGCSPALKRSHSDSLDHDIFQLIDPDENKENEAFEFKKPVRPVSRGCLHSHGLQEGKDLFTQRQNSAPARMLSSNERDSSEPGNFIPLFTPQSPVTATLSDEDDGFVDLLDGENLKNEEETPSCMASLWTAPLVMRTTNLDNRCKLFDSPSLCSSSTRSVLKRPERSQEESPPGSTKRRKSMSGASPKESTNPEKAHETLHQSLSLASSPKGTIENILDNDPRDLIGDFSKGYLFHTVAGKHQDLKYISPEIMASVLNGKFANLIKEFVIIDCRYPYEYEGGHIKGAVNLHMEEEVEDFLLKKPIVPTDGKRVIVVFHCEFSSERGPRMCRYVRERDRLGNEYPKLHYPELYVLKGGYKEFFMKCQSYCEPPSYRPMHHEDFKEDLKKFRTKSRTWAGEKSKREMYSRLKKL
Put plainly: Inhibition of recombinant phosphatase activity of Cdc25A catalytic domain expressed in Escherichia coli BL21(DE3) using OMFP as substrate at 100 uM after 15 mins by fluorimetric assay.

For test [7], the target named is T4, M-phase inducer phosphatase 3 (Homo sapiens) (UniProt P30307).
T4 sequence (whole entry): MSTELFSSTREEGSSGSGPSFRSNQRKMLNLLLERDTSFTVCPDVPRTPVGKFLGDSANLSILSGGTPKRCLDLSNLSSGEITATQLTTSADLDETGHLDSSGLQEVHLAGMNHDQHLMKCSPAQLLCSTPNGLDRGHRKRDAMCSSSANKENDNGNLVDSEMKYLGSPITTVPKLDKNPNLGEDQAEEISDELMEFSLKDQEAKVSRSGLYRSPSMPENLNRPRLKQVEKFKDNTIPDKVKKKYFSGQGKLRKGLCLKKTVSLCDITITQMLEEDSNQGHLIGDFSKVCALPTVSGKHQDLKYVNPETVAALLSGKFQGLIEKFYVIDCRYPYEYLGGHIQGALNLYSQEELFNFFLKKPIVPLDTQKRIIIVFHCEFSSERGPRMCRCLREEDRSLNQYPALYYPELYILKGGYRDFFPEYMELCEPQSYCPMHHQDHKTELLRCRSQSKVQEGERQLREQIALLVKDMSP
Put plainly: Inhibition of recombinant phosphatase activity of Cdc25C catalytic domain expressed in Escherichia coli BL21(DE3) using OMFP as substrate at 100 uM after 15 mins by fluorimetric assay.

The target in test [8] is T2, M-phase inducer phosphatase 2 (Homo sapiens). Put plainly: Irreversible inhibition of recombinant phosphatase activity of Cdc25B catalytic domain expressed in Escherichia coli BL21(DE3) assessed as residual activity of enzyme measured after 10 fold dilution at 50 uM preincubated for 20 mins. An outline of the steps:
as §1

Test [9] shares this target. Put plainly: Reversible inhibition of recombinant phosphatase activity of Cdc25B catalytic domain expressed in Escherichia coli BL21(DE3) assessed as residual activity of enzyme measured after 10 fold dilution at 100 uM preincubated for 20 mins. A digest of the protocol:
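Cdc25B (0.5 μg) preincubated 20 min at room temperature with 100 μM inhibitor or DMSO vehicle, then diluted 10-fold. Residual phosphatase activity was read after adding OMFP substrate and expressed as percent of the untreated control. Mean ± SD of three determinations.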

Test [10] has as its target T1, M-phase inducer phosphatase 2. Put plainly: Competitive inhibition of recombinant phosphatase activity of Cdc25B catalytic domain expressed in Escherichia coli BL21(DE3) using OMFP as substrate by Lineweaver-Burk plot analysis.
Test [11] has as its target T5, M-phase inducer phosphatase 1 (Homo sapiens, UniProt P30304).
T5 sequence (P30304 whole entry): T3 sequence (whole entry)
Put plainly: Inhibition of recombinant phosphatase activity of Cdc25A catalytic domain expressed in Escherichia coli BL21(DE3) using OMFP as substrate by Lineweaver-Burk plot analysis. An outline of the steps:
(§2)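 Purified recombinant Cdc25A catalytic domain; phosphatase activity measured as OMFP hydrolysis versus inhibitor concentration to derive IC50, with Ki calculated from kinetic measurements. Results are averages ± SD of three determinations.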

The target of test [12] is T5, M-phase inducer phosphatase 1. Kind of test: Inhibition of recombinant phosphatase activity of Cdc25A catalytic domain expressed in Escherichia coli BL21(DE3) using OMFP as substrate by spectrofluorimetric analysis. An outline of the steps: as §2

Turning to `Nc1ccc(Cc2ccc(N)c(C(=O)O)c2)cc1C(=O)O`, the half-maximal inhibitory concentration (IC50) in test [1] turned out to be 23.8 µM. In addition, the inhibition result in [2] is “Active”. Moreover, in test [3], the inhibition amounted to 52%.

With `CC(C)(Oc1ccc(-c2cccc3ccccc23)cc1)C(=O)O`, the inhibition stood at 40% in test [4], 47% in test [6] and 50% in [7]. For the same compound, the inhibition result in [5] is “Active”.

For `COc1cc(O)c(C(=O)c2ccccc2)cc1S(=O)(=O)O`, in [3], the inhibition was determined as 49%.

In the case of `O=C(O)C1CCCN1Cc1c[nH]c2ccccc12` (stereo unspecified), the inhibition in test [4] was found to be 37%; in [6], 39%; in [7] it was 45%.

Consider `O=C(O)c1ccc(C(=O)c2ccccc2C(=O)O)cc1`, for which the inhibition in [3] turned out to be 12%.

Regarding `O=C(O)c1cccc(Oc2ccc(C(=O)O)c([N+](=O)[O-])c2)c1`, the inhibition in test [3] worked out at 37%.

`CC(=O)c1ccc(C(=O)c2ccccc2C(=O)O)cc1`: the inhibition in test [3] is 20%.

With `O=C1C=C(Nc2nc(O)cc(C(=O)O)n2)c2ccccc2C1=O`, in [8], the inhibition result is “Active”. In addition, the inhibition in test [3] worked out at 60%.

For the compound `CC1C2C=CC1C(c1c3ccc(=O)c(O)c-3oc3c(O)c(O)ccc13)C2C(=O)O` (stereo unspecified), the inhibition entry in test [9] is “Active”. In addition, the inhibition in [4], in test [6] and in test [7] was 98% throughout.

Regarding `O=C1C=C(Nc2nc(C(=O)O)cc(=O)[nH]2)c2ccccc2C1=O`, the IC50 in test [1] is 9.9 µM.

As to `O=C(O)c1ccccc1C(=O)CCC(=O)c1ccccc1C(=O)O`, the inhibition in [3] came out at 20%.

With `Nc1ccc(C(=O)O)cc1S(=O)(=O)c1cc(C(=O)O)ccc1N`, in [1], the IC50 was found to be 20.1 µM. Also, the inhibition result in test [2] is “Active”. In addition, the inhibition in [3] came out at 62%.

In the case of `O=C(O)c1ccccc1C(=O)c1cccc2ccccc12`, the inhibition in test [3] was determined as 41%.

Take `O=C1C=C(Nc2cccc(C(=O)O)c2)c2ccccc2C1=O`: in [8], the inhibition entry was “Active”. In test [1], the IC50 stood at 4.2 µM. In test [3], the inhibition was 85%.

With `Sc1ccc2ccccc2c1CNCc1ccccc1`, the values for the inhibition in [4], in [6] and in test [7] were 60%, 35% and 53%, respectively.

For `NS(=O)(=O)c1cc2c(cc1Cl)N=C(CCC(=O)O)NS2(=O)=O`, the inhibition came to 41% in test [4], 21% in test [6] and 47% in test [7]. Further, in test [5], the inhibition result was “Active”.

With `O=C(C(=O)c1ccc(O)c(O)c1)c1ccc(O)c(O)c1`, the inhibition in test [3] is 22%.

In the case of `O=C(O)c1cc(C(=O)C(=O)c2cc(C(=O)O)c(O)c3ccccc23)c2ccccc2c1O`, in test [3], the inhibition stood at 26%.

For `O=C(O)c1cccc(F)c1C(=O)c1ccc2ccccc2c1`, in [3], the inhibition was 34%.

As to `O=C(O)c1ccccc1C(=O)c1ccc(Cl)c([N+](=O)[O-])c1`, the inhibition in test [3] was 13%.

For the compound `O=C(O)c1ccccc1C(=O)c1ccc(O)c([N+](=O)[O-])c1`, the inhibition in test [3] was 13%.

`COc1ccc(Cc2ccc3[nH]c(=O)cc(C)c3c2)cc1S(=O)(=O)O`: the Ki in test [10] is 84 µM; in test [11] it was 203 µM. For the same compound, the concentration for half-maximal inhibition (IC50) in test [1] came out at 133 µM; in [12] it was 86 µM.

Consider `O=C(Nc1ccc2ncccc2c1)Nc1ccc2ncccc2c1`, for which the inhibition in test [4] stood at 32%; in [6], 47%; in test [7], 48%. The inhibition result in [5] is “Active”.

For `Nc1ccc(-c2ccc(Nc3cc(S(=O)(=O)O)c(N)c4c3C(=O)c3ccccc3C4=O)cc2)c(S(=O)(=O)O)c1`, the inhibition in [4] amounted to 89%; in [6], 72%; in test [7] it was 49%.

Take `CC1=NN(c2ccc(S(=O)(=O)O)cc2)C(=O)/C1=C/c1ccc(Cl)cc1`: the inhibition in [4] is 46%; in [6], 17%; in test [7] it was 54%. Besides, the inhibition result in [5] is “Active”.

As to `O=C(O)c1ccccc1C(=O)c1ccc(-c2ccccc2)cc1`, the IC50 in test [1] amounted to 23.1 µM. Besides, the inhibition result in test [2] is “Active”. Besides, in [3], the inhibition is 54%.

As for `O=C(O)c1ccccc1-c1ccccc1C(=O)Nc1ccc2c(c1)nc(O)c1ccccc12`, the inhibition was found to be 45% in test [4], 66% in test [6] and 48% in [7]. For the same compound, the inhibition entry in [5] is “Active”.

Turning to `CNc1ccc(C(=O)c2ccccc2C(=O)O)cc1[N+](=O)[O-]`, in test [1], the concentration for half-maximal inhibition (IC50) turned out to be 7.9 µM. For the same compound, in test [2], the inhibition entry is “Active”. Further, in [3], the inhibition amounted to 65%.

As for `O=C(O)c1ccccc1C(=O)c1cccc([N+](=O)[O-])c1`, the inhibition in test [3] stood at 17%.

For the compound `CN(CCC(=O)O)C1=Nc2ccc(Cl)cc2C(c2ccccc2)=[N+]([O-])C1`, the inhibition came to 43% in test [4], 28% in test [6] and 48% in [7]. The inhibition entry in test [5] is “Active”.

As for `Cn1c(COc2ccccc2C(=O)O)nc2ccccc21`, the results for the inhibition in test [4], in test [6] and in [7] were 43%, 10% and 35%, respectively. The inhibition result in [5] is “Active”.

As for `O=C(O)c1cccc(Nc2ccccc2C(=O)O)c1`, the inhibition in test [3] worked out at 18%.

What is called IC50 is the concentration needed to halve the response being measured. As usually defined, the inhibition is the relative decrease from the control value, in per cent. A word on the Ki: it is the dissociation constant of the complex between target and ligand, obtained from inhibition or displacement.
